Among the data in ChEMBL document CHEMBL1145494, “Covalent dimer species of beta-defensin Defr1 display potent antimicrobial activity against multidrug-resistant bacterial pathogens” (2007) are MBC values, retold here.

In experiment [1] the test system is Bordetella bronchiseptica. As to the kind of experiment: Antibacterial activity against Bordetella bronchiseptica J3083. Type of experiment: functional. An outline of the steps: (§1)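 Mid-log cultures grown in Iso-Sensitest broth, diluted to 1 × 10^6 to 5 × 10^6 CFU/ml in 10 mM potassium phosphate with 1% (vol/vol) Iso-Sensitest broth, pH 7.4. Peptide at various concentrations was incubated with 1 × 10^5 to 5 × 10^5 CFU in 100 μl at 37°C for 3 h. 10-fold dilutions were plated and CFU counted next day. MBC was taken as >99.99% killing of the inoculum, as the mean of triplicates on three independent occasions.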

The next experiment has as its system Burkholderia cepacia. As to the kind of experiment: Antibacterial activity against Burkholderia cepacia ATCC 25416. It counts as functional. An outline of the steps:
as §1

The next experiment relates to Ralstonia pickettii. As to the kind of experiment: Antibacterial activity against Ralstonia pickettii R4050/C3079. It counts as functional. Summed up:
as §1

The subject of another experiment is Cupriavidus necator. As to the kind of experiment: Antibacterial activity against Ralstonia eutropha ATCC 17697. It counts as functional. An outline of the steps: as §1
A further experiment concerns Acinetobacter baumannii. As to the kind of experiment: Antibacterial activity against Acinetobacter baumannii ATCC 19606. It counts as functional. An outline of the steps: as §1
Experiment [2] concerns Staphylococcus aureus. The experiment is described as follows: Antibacterial activity against ciprofloxacin and methicillin-resistant Staphylococcus aureus J2918.
The subject of a further experiment is Burkholderia cenocepacia. The experiment is described as follows: Antibacterial activity against Burkholderia cenocepacia ATCC BAA-245. It counts as functional. Summed up: as §1
Experiment [3] relates to Pseudomonas aeruginosa. The experiment is described as follows: Antibacterial activity against Pseudomonas aeruginosa PAO1. Type of experiment: functional. Summed up:
(§2)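 Bacteria grown to mid-log phase in Iso-Sensitest broth, diluted to 1 × 10^6 to 5 × 10^6 CFU/ml in 10 mM potassium phosphate, pH 7.4, with 1% (vol/vol) Iso-Sensitest broth. Peptide dilutions incubated with 100 μl of cells (1 × 10^5 to 5 × 10^5 CFU) at 37°C for 3 h. 10-fold dilutions plated and CFU counted next day. MBC = concentration giving >99.99% kill of inoculum. Triplicate on three occasions, mean taken.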

In the next experiment the test system is Candida albicans. As to the kind of experiment: Antifungal activity against Candida albicans J2922. It counts as functional.
The test system of experiment [4] is Stenotrophomonas maltophilia. As to the kind of experiment: Antibacterial activity against meropenem and tobramycin-resistant Stenotrophomonas maltophilia C3627. It counts as functional. An outline of the steps: as §2
The next experiment concerns Escherichia coli. The experiment is described as follows: Antibacterial activity against Escherichia coli ATCC 25922. It counts as functional. Summed up:
as §1

The subject of experiment [5] is Pseudomonas aeruginosa. As to the kind of experiment: Antibacterial activity against tobramycin-resistant Pseudomonas aeruginosa H183. Type of experiment: functional. Summed up: as §2
Experiment [6] relates to Stenotrophomonas maltophilia. The experiment is described as follows: Antibacterial activity against ciprofloxacin, meropenem and tobramycin-resistant Stenotrophomonas maltophilia C1980. It counts as functional. Summed up: as §2
Experiment [7] has as its system Pseudomonas aeruginosa. The experiment is described as follows: Antibacterial activity against meropenem and colistin-resistant Pseudomonas aeruginosa C3425. It counts as functional. Summed up: as §2
The test system of experiment [8] is Pseudomonas aeruginosa. The experiment is described as follows: Antibacterial activity against meropenem and tobramycin-resistant Pseudomonas aeruginosa C3781. Type of experiment: functional. An outline of the steps:
as §2

Experiment [9] relates to Staphylococcus aureus. The experiment is described as follows: Antibacterial activity against Staphylococcus aureus ATCC 25923. Type of experiment: functional. An outline of the steps: as §1
Experiment [10] deals with Stenotrophomonas maltophilia. As to the kind of experiment: Antibacterial activity against ciprofloxacin, meropenem and colistin-resistant Stenotrophomonas maltophilia C3625. It counts as functional. Summed up:
as §2

Experiment [11] concerns Stenotrophomonas maltophilia. The experiment is described as follows: Antibacterial activity against ciprofloxacin and meropenem-resistant Stenotrophomonas maltophilia C3626.
The next experiment deals with Enterococcus faecalis. The experiment is described as follows: Antibacterial activity against Enterococcus faecalis ATCC 700802. Type of experiment: functional. Summed up: as §1
The subject of experiment [12] is Pseudomonas aeruginosa. As to the kind of experiment: Antibacterial activity against tobramycin-resistant Pseudomonas aeruginosa C4269. Type of experiment: functional. An outline of the steps: as §2
The test system of experiment [13] is Pseudomonas aeruginosa. As to the kind of experiment: Antibacterial activity against Pseudomonas aeruginosa in presence of 100 mM NaCl. Type of experiment: functional. An outline of the steps: (§3)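 P. aeruginosa PAO1 (1 × 10^5 CFU in 100 μl) in 10 mM potassium phosphate with 1% (vol/vol) Iso-Sensitest, pH 7.4, containing NaCl (0 to 200 mM). Challenged with peptide in doubling dilutions from 0 to 150 μg/ml at 37°C for 3 h, then plated for CFU. MBC (>99.99% killing) was determined at each NaCl concentration.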

The subject of experiment [14] is Pseudomonas aeruginosa. The experiment is described as follows: Antibacterial activity against Pseudomonas aeruginosa in presence of 50 mM NaCl. It counts as functional. Summed up: as §3
In experiment [15] the test system is Pseudomonas aeruginosa. The experiment is described as follows: Antibacterial activity against Pseudomonas aeruginosa in presence of 200 mM NaCl. It counts as functional. Summed up: as §3
The test system of experiment [16] is Pseudomonas aeruginosa. The experiment is described as follows: Antibacterial activity against Pseudomonas aeruginosa in presence of 150 mM NaCl. Type of experiment: functional. An outline of the steps:
as §3

Values after ≈ are worked out from the molar mass of the structure shown. Residues, ends and D or L forms follow the SMILES beside them.

Consider `CC[C@H](C)[C@H](NC(=O)CNC(=O)CNC(=O)[C@H](CC(N)=O)NC(=O)[C@H](CCCNC(=N)N)NC(=O)[C@@H](NC(=O)[C@H](CS)NC(=O)[C@@H](NC(=O)[C@@H](NC(=O)[C@@H]1CCCN1C(=O)[C@@H](N)CC(=O)O)C(C)C)[C@@H](C)O)[C@@H](C)CC)C(=O)N[C@@H](CS)C(=O)N[C@@H](CCC(N)=O)C(=O)N[C@@H](Cc1ccc(O)cc1)C(=O)N[C@@H](CCCNC(=N)N)C(=O)N[C@@H](CS)C(=O)N[C@H](C(=O)NCC(=O)N[C@@H](CC(C)C)C(=O)N[C@@H](CCCNC(=N)N)C(=O)N[C@@H](Cc1cnc[nH]1)C(=O)N[C@@H](CCCCN)C(=O)N[C@H](C(=O)NCC(=O)N[C@H](C(=O)N[C@@H](CS)C(=O)NCC(=O)N[C@@H](CO)C(=O)N1CCC[C@H]1C(=O)N[C@@H](Cc1ccccc1)C(=O)N[C@@H](CCCCN)C(=O)N[C@@H](CS)C(=O)N[C@@H](CS)C(=O)N[C@@H](CCCCN)C(=O)O)[C@@H](C)O)[C@@H](C)CC)[C@@H](C)CC` (H-DPVTCIRNGGICQYRCIGLRHKIGTCGSPFKCCK-OH), for which the MBC in experiment [1] was over 100 µg/mL; with Burkholderia cepacia it was over 100 µg/mL; with Ralstonia pickettii it was over 100 µg/mL; in the experiment on Cupriavidus necator, over 100 µg/mL; with Acinetobacter baumannii, 12.5 µg/mL (≈ 3.35 µM); against Staphylococcus aureus [2], over 100 µg/mL. Further, the MBC in the experiment with Burkholderia cenocepacia is over 100 µg/mL; in the experiment with Pseudomonas aeruginosa [3], 50 µg/mL (≈ 13.4 µM); against Candida albicans it was 25 µg/mL (≈ 6.71 µM); in experiment [4], over 100 µg/mL; in the experiment on Escherichia coli, over 100 µg/mL; against Pseudomonas aeruginosa [5] it was 100 µg/mL (≈ 26.8 µM). The MBC was over 100 µg/mL in experiment [6]; 50 µg/mL (≈ 13.4 µM) against Pseudomonas aeruginosa [7]; 100 µg/mL (≈ 26.8 µM) with Pseudomonas aeruginosa [8]; over 100 µg/mL in the experiment on Staphylococcus aureus [9]; over 100 µg/mL in experiment [10]; over 100 µg/mL in [11]. Further, the MBC is 100 µg/mL (≈ 26.8 µM) in the experiment on Enterococcus faecalis and over 100 µg/mL against Pseudomonas aeruginosa [12].

With `CC[C@H](C)[C@H](NC(=O)CNC(=O)CNC(=O)[C@H](CC(N)=O)NC(=O)[C@H](CCCNC(=N)N)NC(=O)[C@@H](NC(=O)[C@H](Cc1ccc(O)cc1)NC(=O)[C@@H](NC(=O)[C@@H](NC(=O)[C@@H]1CCCN1C(=O)[C@@H](N)CC(=O)O)C(C)C)[C@@H](C)O)[C@@H](C)CC)C(=O)N[C@@H](CS)C(=O)N[C@@H](CCC(N)=O)C(=O)N[C@@H](Cc1ccc(O)cc1)C(=O)N[C@@H](CCCNC(=N)N)C(=O)N[C@@H](CS)C(=O)N[C@H](C(=O)NCC(=O)N[C@@H](CC(C)C)C(=O)N[C@@H](CCCNC(=N)N)C(=O)N[C@@H](Cc1cnc[nH]1)C(=O)N[C@@H](CCCCN)C(=O)N[C@H](C(=O)NCC(=O)N[C@H](C(=O)N[C@@H](CS)C(=O)NCC(=O)N[C@@H](CO)C(=O)N1CCC[C@H]1C(=O)N[C@@H](Cc1ccccc1)C(=O)N[C@@H](CCCCN)C(=O)N[C@@H](CS)C(=O)N[C@@H](CS)C(=O)N[C@@H](CCCCN)C(=O)O)[C@@H](C)O)[C@@H](C)CC)[C@@H](C)CC` (H-DPVTYIRNGGICQYRCIGLRHKIGTCGSPFKCCK-OH), the MBC is 6 µg/mL (≈ 1.58 µM) in experiment [1]; over 100 µg/mL against Burkholderia cepacia; 3 µg/mL (≈ 0.792 µM) in the experiment on Ralstonia pickettii; 3 µg/mL (≈ 0.792 µM) with Cupriavidus necator; 3 µg/mL (≈ 0.792 µM) in the experiment on Acinetobacter baumannii; 6 µg/mL (≈ 1.58 µM) in the experiment on Staphylococcus aureus [2]. Besides, the MBC against Burkholderia cenocepacia was over 100 µg/mL; with Pseudomonas aeruginosa [3] it was 6 µg/mL (≈ 1.58 µM); with Candida albicans, 3 µg/mL (≈ 0.792 µM); in [4] it was 6 µg/mL (≈ 1.58 µM); in the experiment on Escherichia coli, 8 µg/mL (≈ 2.11 µM); against Pseudomonas aeruginosa [5], 6 µg/mL (≈ 1.58 µM). The MBC in [6] worked out at 12.5 µg/mL (≈ 3.3 µM); in the experiment on Pseudomonas aeruginosa [7], 6 µg/mL (≈ 1.58 µM); against Pseudomonas aeruginosa [8] it was 6 µg/mL (≈ 1.58 µM); against Staphylococcus aureus [9], 10 µg/mL (≈ 2.64 µM); in [10], 6 µg/mL (≈ 1.58 µM); in experiment [11], 3 µg/mL (≈ 0.792 µM). Moreover, the MBC in the experiment on Enterococcus faecalis and against Pseudomonas aeruginosa [12] was 6 µg/mL (≈ 1.58 µM) throughout.

For H-DPVTYIRNGGIAQYRAIGLRHKIGTAGSPFKCAK-OH, the MBC was 25 µg/mL with Pseudomonas aeruginosa [13], 25 µg/mL with Pseudomonas aeruginosa [14], 50 µg/mL in the experiment on Pseudomonas aeruginosa [15] and 50 µg/mL in the experiment with Pseudomonas aeruginosa [16].

For the molecule POLYMYXIN B, the MBC in [1] was 0.12 µg/mL; in the experiment with Burkholderia cepacia it was over 512 µg/mL; with Ralstonia pickettii, over 512 µg/mL; with Cupriavidus necator it was 128 µg/mL; against Acinetobacter baumannii it was 1 µg/mL; in the experiment on Burkholderia cenocepacia, over 512 µg/mL. The MBC in the experiment with Pseudomonas aeruginosa [3] is 0.5 µg/mL; with Candida albicans, over 512 µg/mL; in experiment [4] it was 64 µg/mL; in the experiment with Escherichia coli it was 0.25 µg/mL; against Pseudomonas aeruginosa [5] it was 1 µg/mL; in experiment [6] it was 32 µg/mL. For the same molecule, the MBC with Pseudomonas aeruginosa [7] stood at 1 µg/mL; in the experiment on Pseudomonas aeruginosa [8], 0.5 µg/mL; in the experiment on Staphylococcus aureus [9], 256 µg/mL; in experiment [10], 32 µg/mL; in the experiment with Enterococcus faecalis, 256 µg/mL; against Pseudomonas aeruginosa [12], 1 µg/mL.
